Bioassay records deposited in PubChem BioAssay by Broad Institute.
Only some compounds are listed: those with a hit (about 2.4% of all), similar ones and a draw of the others.
dFosB activator: activators of delta FosB homodimer, primary screen, biochemical, fluorescence polarization, TAMRA-CDK5 oligo, single point; Protein FosB (Mus musculus), P13346; purified delta FosB; percent of positive-control signal above neutral wells; activation, % at 25 µM; actives 0.99% (n = 340,000);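 active = mean activation above about 17%, with every replicate also reaching it, limit read from the data, passing the limit was not always enough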
Cneo AK release: Cryptococcus neoformans cell lysis inducers, primary screen, AK release luminescence, single concentration. lysis activity, % at 15 µM. actives 0.2% (n = 360,000). C. neoformans lysis, adenylate kinase release luminescence, 4 h; normalised: neutral wells 0, clomiphene wells 100. AID 651654, 2012;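 active = mean lysis activity across replicates of at least 80%, whatever share of replicates individually reach that level; inactive = mean lysis activity below 80%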
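Material – Cryptococcus neoformans yeast cells · Quantity – 5 × 10^6 yeast cells/mL · Buffer or medium – YPD medium · Compound – single dose · Timing – 4 h static compound exposure, 37 °C, read 1 h post-reagent · Signal – adenylate kinase release luminescence · Read-out basis – lysis from increased AK signal · Benchmarks – Clomiphene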
Rtt109 HAT inh: inhibitors of C. albicans Rtt109/Vps75 HAT, primary screen, biochemical, ThioGlo CoA-SH fluorescence, plate reader. actives 0.16% (n = 330,000). inhibition, % at 34.9 µM. purified Rtt109/Vps75, 4 h. Histone acetyltransferase RTT109 (Candida albicans (strain SC5314 / ATCC MYA-2876)), …;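 active = inhibition of at least 50% in every replicate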
Target sequence (Q5AAJ8 whole entry, looked up): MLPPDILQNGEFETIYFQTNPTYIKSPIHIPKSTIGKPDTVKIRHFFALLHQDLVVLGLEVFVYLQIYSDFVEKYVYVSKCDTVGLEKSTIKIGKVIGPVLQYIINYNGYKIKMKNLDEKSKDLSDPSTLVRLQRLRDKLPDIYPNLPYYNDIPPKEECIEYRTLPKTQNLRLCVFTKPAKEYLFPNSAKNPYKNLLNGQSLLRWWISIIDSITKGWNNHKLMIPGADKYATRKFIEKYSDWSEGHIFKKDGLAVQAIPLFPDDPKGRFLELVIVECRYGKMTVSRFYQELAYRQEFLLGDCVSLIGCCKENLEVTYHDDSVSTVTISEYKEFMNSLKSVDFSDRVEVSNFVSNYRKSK
GSIS activator: GLuc luminescence reporter in INS-1E cells, primary screen for activators of glucose-dependent secretion of insulin; activation, % at 16.6 µM; actives 0.61% (n = 370,000); INS-1E GLuc reporter insulin secretion, 2-3 h;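 active = lowest replicate activation of at least 40%, so every replicate reaches that level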;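 note: 0% = median of neutral control wells and 100% = median of IBMX positive control wells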
HIV Env fusion: inhibitors of HIV-1 Env-driven cell-cell fusion, primary screen, HeLa-JRFL effector, CEM21 target cells, luciferase; inhibition, % at 12.3 µM; actives 1.1% (n = 360,000);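 active = mean replicate inhibition score of at least 50 and every replicate individually at or above 50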;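 note: 0% = plate neutral controls and 100% = maraviroc near 300 nM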
miR122 inh: miR-122 Renilla sensor signal increase in Huh7, primary screen, miR-122 inhibitor project, cell-based, single point, plate reader; Huh7 miR-122 Renilla luciferase sensor, 48 h; neutral wells = 0, positive control = 100; activation (reporter increase), % at 12.5 µM; actives 0.3% (n = 340,000); AID 602342, 2012;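 active = mean replicate activation score at least 90 and every replicate individually at or above 90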;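 note: higher luciferase means less miR-122 activity so hits act as miR-122 inhibitors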
* = called active by the depositor; ? = inconclusive; · = no result given; [ ] = remark or other dose.

SMILES | dFosB activator | Cneo AK release | Rtt109 HAT inh | GSIS activator | HIV Env fusion | miR122 inh
COc1ccc(-c2cc(C(=O)Nc3c(C)nn(Cc4ccccc4Cl)c3C)no2)cc1 | ? | 1.1 | 4.0 | · | 15.8 | -1.0
O=C(/C=C/c1cc[n+](CC(=O)c2ccc3cccc4c3c2CC4)cc1)c1ccc2cccc3c2c1CC3 | 147.2* | · | -1.6 | · | · | ·
C[C@]1(C(=O)NCCCNc2ncc(C(F)(F)F)cc2Cl)C=C[C@@H](Cc2ccccc2)N1C(=O)c1ccccc1 | 4.7 | -0.4 | 1.2 | · | · | -5.1
C[C@@H]1CN(C)C(=O)Cc2cc(N)ccc2O[C@@H]1CN(C)C(=O)OC(C)(C)C | · | · | · | 15.3 | · | ·
CCOC(=O)C1CCN(c2nc(N)c3c(N)nc(SCC(=O)O)cc3c2C#N)CC1 | -12.9 | -31.9 | 68.3* | -32.6 | -40.2 | -2.1
COc1ccc2cc(C)c3nnc(SCC(=O)Nc4cc(OC)c(OC)cc4C(=O)O)n3c2c1 | -0.2 | 0.8 | -0.3 | 3.9 | 8.4 | 0.4
Cc1ccc(C(=O)Nc2ccc(C)c(S(=O)(=O)Nc3ccccc3Cl)c2)s1 | -7.7 | 1.0 | -2.4 | -18.6 | · | 413.2*
C=C[C@@H](C)N(Cc1ccc(OC)cc1)S(=O)(=O)N(Cc1ccccc1)[C@H](C=C)C(C)C | 0.6 | -0.9 | 5.9 | -35.3 | 88.9* | -0.4
Cc1ccc(C)c(NC(=S)NC(NC(=O)N(C)C)C(Cl)(Cl)Cl)c1 (stereo not given) | -7.5 | 7.2 | -0.4 | · | · | 4.3
COc1cccc(C(C(=O)NCc2ccccc2)N2CCN(C(=O)C3CCCO3)CC2)c1OC (stereo not given) | · | · | · | 43.0* | -12.2 | ·
O=C(C[C@H]1C=C[C@@H](NC(=O)Nc2cc(F)ccc2F)[C@H](CO)O1)NCc1ccccn1 | · | 9.6 | · | 10.4 | -1.7[16.7 µM] | ·
N#CCCN(Cc1ccccc1)C(=O)c1cccs1 | 1.3 | -1.3 | 3.0 | 40.0* | -3.9 | 3.3
C[C@H]1CN([C@@H](C)CO)C(=O)c2c(c3ccccc3n2C)-c2ccccc2CO[C@H]1CN(C)CC1CCCCC1 | · | · | · | -3.6 | · | ·
CCc1ccc(CN2CCN(C(=O)c3cccc(OC)c3OC)CC2)cc1 | -6.6 | 1.2 | 5.1 | -2.3 | 88.9* | -4.7
COc1cc(C(=O)Nc2ccc(-c3nc4cc(C)ccc4o3)c(O)c2)cc(OC)c1OC | 26.9* | -0.6 | -19.6 | · | · | -9.0
Cc1cc(C)cc(NS(=O)(=O)c2ccc(NC(=S)NC(=O)c3cccs3)cc2)c1 | -13.0 | 3.4 | 25.0 | -27.7 | · | 132.7*
COc1ccc(-c2cn[nH]c2-c2ccc(OC)cc2O)cc1 | -3.0 | · | -10.5 | 3.4 | 58.3* | ·
C=CCN=C1CC(C)(C)C(C(=O)OC)C(O)=C1C(=O)CCC (stereo not given) | 1.3 | · | 1.7 | 72.5* | -4.8 | 0.9
C[C@H](CO)N1C[C@H](C)[C@H](CN(C)Cc2ccc(Oc3ccccc3)cc2)OCc2ccccc2-c2c(n(C)c3ccccc23)C1=O | · | · | · | -7.9 | · | ·
Fc1ccccc1C1CC(c2ccco2)=Nc2ccccc2S1 (stereo not given) | -0.9 | · | 83.2* | -5.4 | -51.8 | 6.8
COc1cccc(COC(=O)c2ccc(S(=O)(=O)N3CCC(C)CC3)cc2)c1OC | 6.3 | -3.8 | -5.6 | -3.4 | -2.1 | 2.0
C[C@H](C(=O)N(C)C[C@@H]1OCc2ccccc2-c2ccccc2C(=O)N([C@@H](C)CO)C[C@@H]1C)c1ccccc1 | · | -3.7 | · | -3.8 | 57.8*[16.7 µM] | ·
O=C(Cc1ccccc1)N1CC[C@@H]2[C@@H](CO)Nc3ccc(-c4cccc(F)c4)cc3[C@@H]21 | · | -8.9 | · | 1.9 | · | 109.2*[16.7 µM]
